In PMC12056735 (RSC Advances, 2025):
Where two headings read alike, the source gives them in different places.

Experiments:
MDA-MB-231 cells [1] = format: cell-based, human; conditions: cancer cells over normal cells
MDA-MB-231 cells [2] = assay: Apoptosis analysis, Annexin V-FITC/PI flow cytometry; format: cell-based, human
Procedure, shortened: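 Annexin V-FITC/PI flow cytometry on MDA-MB-231 cells exposed to test compound. Percentages of viable, early apoptotic, late apoptotic and necrotic cells are compared against an untreated control group of the same cells.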

VEGFR-2 = VEGFR-2 (Homo sapiens, UniProt P35968); assay: biochemical
Chain of VEGFR-2 (P35968 20-1356): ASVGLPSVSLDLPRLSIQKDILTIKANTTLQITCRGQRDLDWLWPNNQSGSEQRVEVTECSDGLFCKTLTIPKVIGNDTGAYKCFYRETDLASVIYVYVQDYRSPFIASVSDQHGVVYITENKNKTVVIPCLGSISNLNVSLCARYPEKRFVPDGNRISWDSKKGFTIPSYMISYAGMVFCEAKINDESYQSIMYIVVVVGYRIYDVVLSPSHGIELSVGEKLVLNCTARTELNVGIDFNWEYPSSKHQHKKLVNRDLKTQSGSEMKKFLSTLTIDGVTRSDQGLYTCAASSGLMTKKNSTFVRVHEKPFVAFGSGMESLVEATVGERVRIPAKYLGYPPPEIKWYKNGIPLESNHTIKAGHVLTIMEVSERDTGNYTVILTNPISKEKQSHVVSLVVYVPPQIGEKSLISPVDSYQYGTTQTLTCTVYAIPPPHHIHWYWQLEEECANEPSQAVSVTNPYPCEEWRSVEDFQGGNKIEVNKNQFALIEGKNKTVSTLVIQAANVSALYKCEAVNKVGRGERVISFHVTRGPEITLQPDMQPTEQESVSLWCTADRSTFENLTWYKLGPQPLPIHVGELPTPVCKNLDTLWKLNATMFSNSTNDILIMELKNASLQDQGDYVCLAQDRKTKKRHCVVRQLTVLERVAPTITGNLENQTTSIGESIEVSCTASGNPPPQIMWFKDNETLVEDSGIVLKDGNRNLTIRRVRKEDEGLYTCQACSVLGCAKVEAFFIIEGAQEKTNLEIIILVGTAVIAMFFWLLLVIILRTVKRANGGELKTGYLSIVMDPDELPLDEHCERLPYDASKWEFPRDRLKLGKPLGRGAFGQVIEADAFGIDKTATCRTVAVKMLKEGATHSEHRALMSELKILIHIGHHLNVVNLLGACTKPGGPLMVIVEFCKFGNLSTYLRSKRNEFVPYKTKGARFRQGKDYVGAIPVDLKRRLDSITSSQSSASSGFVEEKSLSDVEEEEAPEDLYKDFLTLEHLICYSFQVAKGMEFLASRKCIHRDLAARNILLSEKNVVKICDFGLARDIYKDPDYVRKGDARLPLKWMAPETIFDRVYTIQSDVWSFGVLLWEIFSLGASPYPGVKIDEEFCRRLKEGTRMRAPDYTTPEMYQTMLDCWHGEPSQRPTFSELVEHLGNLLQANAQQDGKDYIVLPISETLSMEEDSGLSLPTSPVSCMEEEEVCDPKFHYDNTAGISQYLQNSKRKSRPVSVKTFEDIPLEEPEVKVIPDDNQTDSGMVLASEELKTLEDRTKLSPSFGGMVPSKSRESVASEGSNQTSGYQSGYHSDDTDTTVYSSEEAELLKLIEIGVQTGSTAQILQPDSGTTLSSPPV

[3] = Safety assay on normal cells, MTT assay; format: cell-based; conditions: human, WI-38 cells (normal lung fibroblast cell line)
Procedure, shortened: (§1)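 MTT viability assay, run on normal WI-38 and WISH cells in parallel with MDA-MB-231 and MCF-7 breast cancer lines to judge selectivity. A series of test compounds and a reference drug were tested.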

[4] = Safety assay on normal cells, MTT assay; format: cell-based; conditions: human, WISH cells (normal amnion cell line)
Procedure, shortened: as §1

MDA-MB-231 cells [5] = assay: Cell cycle analysis, flow cytometry; format: cell-based, human; conditions: MDA-MB-231, 4.64 µM 7a, 48 h
MCF-7 cells = format: cell-based, human; conditions: cancer cells over normal cells
Bcl-2 = assay: ELISA for Bcl-2 in MDA-MB-231 cells; format: cell-based, human
Bax = assay: ELISA for Bax in MDA-MB-231 cells; format: cell-based, human; conditions: MDA-MB-231, 4.64 µM 7a, 72 h
caspase-3 = assay: ELISA for caspase-3 in MDA-MB-231 cells; format: cell-based, human
MCF-7 = conditions: read-out: IC50 against MCF-7; cited from earlier work
HCT-116 = conditions: cited from earlier work
[6] = MDA-MB-231, 4.64 µM 7a, 72 h, ELISA

## CC(=O)c1nn(-c2ccccc2Cl)/c(=N/N=C(\C)c2ccc(NC(=O)c3cccnc3)cc2)s1 [Compound 7a, N-(4-((E)-1-(((Z)-5-Acetyl-3-(2-chlorophenyl)-1,3,4-thiadiazol-2(3H)-ylidene)hydrazono)ethyl)phenyl)nicotinamide]
MDA-MB-231 cells [1]
  Selectivity index (SI) for MDA-MB-231: 15.86
MDA-MB-231 cells [2]; Homo sapiens, MDA-MB-231, 48 h, read-out: Viable cells
  viability at 4.64 µM: 50%
MDA-MB-231 cells [2]; MDA-MB-231, 4.64 µM 7a, 48 h
  Early apoptosis: 1.06%
  Late apoptosis: 44.01%
  Necrosis: 4.94%
VEGFR-2
  IC50: 0.095 ± 0.05 µM
[3]
  IC50 at 24 h: 73.6 ± 3.8 µM
[4]
  IC50 at 24 h: 57.7 ± 3.3 µM
MDA-MB-231 cells [5]
  Cell cycle distribution, G0/G1: 33%
  Cell cycle distribution, G2/M: 8%
  Cell cycle distribution, S: 59%
MCF-7 cells
  Selectivity index (SI) for MCF-7: 8.14
Bcl-2; [6]
  Bcl-2 conc.: 1.53
Bcl-2; fold vs control MDA-MB-231 (FLD = 1), downregulated
  Bcl-2 FLD: 3.68 fold
Bax
  Bax conc.: 394.72
caspase-3; [6]
  Caspase-3 conc.: 441.93
caspase-3; fold vs control MDA-MB-231 (FLD = 1), upregulated
  Caspase-3 FLD: 8.2 fold

## CNC(=O)c1cc(Oc2ccc(NC(=O)Nc3ccc(Cl)c(C(F)(F)F)c3)cc2)ccn1 [Sorafenib]
MCF-7
  IC50: 6.72 µM
[3]
  IC50 at 24 h: 10.6 ± 0.8 µM
[4]
  IC50 at 24 h: 13.4 ± 1.1 µM
HCT-116; read-out: IC50 against HCT-116
  IC50: 9.3 µM
HCT-116; read-out: IC50 against HCT-116 cells
  IC50: 7.28 µM
